pKd: −log10 of the molar value.
Key:
Adenosine receptor A2a [1] = biological target: T1, Adenosine receptor A2a (Homo sapiens, UniProt P29274); assay: Displacement of [3H]4-[2-[7-amino-2-(2-furyl)-1,2,4-triazolo[1,5-a][1,3,5]triazin-5-yl-amino]ethylphenol from wild type human adenosine A2a receptor expressed in HEK293 cells assessed as radioligand Kd compound preincubated for 30 mins
Target sequence in this assay (P29274 whole entry): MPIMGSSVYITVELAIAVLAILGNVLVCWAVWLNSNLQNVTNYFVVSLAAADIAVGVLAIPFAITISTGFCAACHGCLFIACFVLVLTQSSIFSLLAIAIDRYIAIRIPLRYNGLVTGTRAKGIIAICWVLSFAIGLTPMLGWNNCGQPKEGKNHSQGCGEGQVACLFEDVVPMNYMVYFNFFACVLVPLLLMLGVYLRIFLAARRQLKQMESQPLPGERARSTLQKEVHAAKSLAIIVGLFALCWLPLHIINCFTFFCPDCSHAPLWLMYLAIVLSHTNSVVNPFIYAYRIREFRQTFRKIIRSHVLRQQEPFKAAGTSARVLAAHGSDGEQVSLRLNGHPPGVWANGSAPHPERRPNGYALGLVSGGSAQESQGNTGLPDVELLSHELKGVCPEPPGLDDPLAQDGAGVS

Adenosine receptor A2a [2] = biological target: T1, Adenosine receptor A2a; assay: Displacement of [3H]4-[2-[7-amino-2-(2-furyl)-1,2,4-triazolo[1,5-a][1,3,5]triazin-5-yl-amino]ethylphenol from wild type human adenosine A2a receptor expressed in COS-7 cells assessed as radioligand Kd compound preincubated for 30 mins
Procedure, shortened: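 WT, K150A or K153A human A2A receptor was transiently transfected into COS-7 cells. Membranes were preincubated with or without compound, then washed. Saturation binding used antagonist radioligand [3H]7, with nonspecific binding defined by 10 μM NECA. Kd (nM) and Bmax (pmol/mg protein) were derived from the saturation curves.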
Target sequence in this assay (P29274 whole entry): as above

Adenosine receptor A2a [3] = biological target: T1, Adenosine receptor A2a; assay: Displacement of [3H]4-[2-[7-amino-2-(2-furyl)-1,2,4-triazolo[1,5-a][1,3,5]triazin-5-yl-amino]ethylphenol from human adenosine A2a receptor K150A mutant expressed in COS-7 cells assessed as radioligand Kd compound preincubated for 30 mins
Target sequence in this assay (P29274 whole entry, looked up): as the sequence (P29274 whole entry) above

Row | pKd (Adenosine receptor A2a [1]) | pKd (Adenosine receptor A2a [2]) | pKd (Adenosine receptor A2a [3]) | Compound
1 | 8.30 | 8.66 | 8.50 | CCNC(=O)[C@H]1O[C@@H](n2cnc3c(N)nc(NCCc4ccc(CCC(=O)Nc5ccc(OC(C)=O)c([N+](=O)[O-])c5)cc4)nc32)[C@H](O)[C@@H]1O
2 | 8.49 | – | – | CCNC(=O)[C@H]1O[C@@H](n2cnc3c(N)nc(NCCc4ccc(CCC(=O)Nc5ccc(OC(=O)CCCCN=[N+]=[N-])c([N+](=O)[O-])c5)cc4)nc32)[C@H](O)[C@@H]1O

— BindingDB's records for doi:10.1021/ml5002486 (National Institute of Diabetes and Digestive and Kidney …, 2014)
